Key:
[1] = biological target: T1, Serine/threonine-protein kinase B-raf (Homo sapiens, UniProt P15056, V600E); test: Inhibition of full length B-Raf V600E mutant
[2] = biological target: T1, Serine/threonine-protein kinase B-raf; test: Inhibition of B-Raf V600E mutant in human Malme-3M cells assessed as ERK phosphorylation; type: cell-based
Summary of the method: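 Mechanistic cellular read-out: inhibition of basal ERK phosphorylation in Malme-3M melanoma cells; IC50 taken as the mean of at least two experiments.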

T1 sequence (P15056 2-766 V600E limits assumed): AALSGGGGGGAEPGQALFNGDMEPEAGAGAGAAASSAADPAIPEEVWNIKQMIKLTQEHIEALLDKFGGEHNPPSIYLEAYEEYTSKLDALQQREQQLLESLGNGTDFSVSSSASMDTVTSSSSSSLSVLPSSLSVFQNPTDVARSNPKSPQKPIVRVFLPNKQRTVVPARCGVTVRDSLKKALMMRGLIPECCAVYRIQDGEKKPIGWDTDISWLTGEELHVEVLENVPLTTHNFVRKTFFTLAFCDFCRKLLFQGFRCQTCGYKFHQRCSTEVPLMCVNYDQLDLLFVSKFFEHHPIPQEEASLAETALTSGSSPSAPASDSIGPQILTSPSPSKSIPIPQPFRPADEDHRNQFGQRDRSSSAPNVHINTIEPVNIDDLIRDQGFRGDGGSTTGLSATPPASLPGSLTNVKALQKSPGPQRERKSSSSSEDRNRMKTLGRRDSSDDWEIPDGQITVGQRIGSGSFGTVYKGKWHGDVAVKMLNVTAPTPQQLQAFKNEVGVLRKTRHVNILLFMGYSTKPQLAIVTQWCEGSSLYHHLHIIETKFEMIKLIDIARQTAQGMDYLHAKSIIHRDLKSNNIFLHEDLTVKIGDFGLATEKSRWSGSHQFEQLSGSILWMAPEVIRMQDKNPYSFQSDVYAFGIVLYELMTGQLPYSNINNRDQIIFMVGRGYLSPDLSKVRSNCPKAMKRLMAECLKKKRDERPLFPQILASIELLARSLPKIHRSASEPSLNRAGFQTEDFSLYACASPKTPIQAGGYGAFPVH

Structure (SMILES)	IC50 [1] [nM]	IC50 [2] [nM]
COc1n[nH]c2ncc(NC(=O)c3cccc(NC(=O)c4cccc(C(C)(C)C#N)c4)c3F)cc12	5.1	1800
COc1n[nH]c2ncc(NC(=O)c3cccc(NC(=O)c4cccc(C(C)(C)C#N)c4)c3)cc12	0.9	140
O=C(Nc1ccccc1)Nc1cccc(C(=O)Nc2cnc3[nH]ncc3c2)c1	0.7	> 10000
COc1n[nH]c2ncc(NC(=O)c3cc(NC(=O)c4ccc(Cl)c(C(F)(F)F)c4)ccc3F)cc12	1.3	96
COc1n[nH]c2ncc(NC(=O)c3c(F)ccc(NC(=O)c4ccccc4)c3F)cc12	39	> 12000
CC(C)(C#N)c1cccc(C(=O)Nc2ccc(F)c(C(=O)Nc3cnc4[nH]ncc4c3)c2F)c1	3.5	430
COc1n[nH]c2ncc(NC(=O)c3c(F)ccc(NC(=O)c4cccc(C(C)(C)C#N)c4)c3F)cc12		180
COc1n[nH]c2ncc(NC(=O)c3cc(NC(=O)c4cccc(C(C)(C)C#N)c4)ccc3C)cc12	1.9	18
COc1n[nH]c2ncc(NC(=O)c3cc(C(=O)Nc4cccc(C(F)(F)F)c4)ccc3C)cc12	6.6	52
CC(C)(C#N)c1cccc(C(=O)Nc2ccc(F)c(C(=O)Nc3cnc4[nH]nc(C5CC5)c4c3)c2F)c1	3	520
CC(C)(C#N)c1cccc(C(=O)Nc2ccc(F)c(C(=O)Nc3cnc4[nH]ccc4c3)c2F)c1	6.8	440
COc1n[nH]c2ncc(NC(=O)c3cc(NC(=O)c4cccc(C(C)(C)C#N)c4)ccc3Cl)cc12	1.2	22
COc1n[nH]c2ncc(NC(=O)c3cccc(C(=O)Nc4ccccc4)c3)cc12	80	> 10000
COc1n[nH]c2ncc(NC(=O)c3cc(NC(=O)c4cccc(C(C)(C)C#N)c4)ccc3F)cc12	1	20

Source: ChEMBL document CHEMBL2150947, “Pyrazolopyridine inhibitors of B-Raf(V600E). Part 4: rational design and kinase selectivity profile of cell potent type II inhibitors” (Bioorg Med Chem Lett, 2012)
